From ChEMBL document CHEMBL4346668, “Novel multitarget inhibitors with antiangiogenic and immunomodulator properties” (Eur J Med Chem, 2019)

Legend:
HeLa = experiment: Antiproliferative activity against human HeLa cells incubated for 2 days by MTT assay; type: functional, cell-based; conditions: 48 h
Method in brief: (§1)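 MTT assay. Cells seeded at 3 × 10³/well (HeLa, A549, HMEC-1, HEK-293) or 5 × 10³/well (HT-29, MCF-7) in their growth media with serial compound dilutions from 10 mM DMSO stocks. Incubated 2 days at 37 °C, 5% CO₂, then MTT added for 3 h and formazan dissolved in DMSO. A540 read and viability expressed versus untreated cells. IC₅₀ determined graphically; three independent experiments.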

HT-29 [1] = experiment: Antiproliferative activity against human HT-29 cells incubated for 2 days by MTT assay; type: functional, cell-based; conditions: HT-29, 48 h; method in brief: as §1
HMEC-1 [2] = experiment: Antiproliferative activity against HMEC1 cells incubated for 2 days by MTT assay; type: cell-based; conditions: Homo sapiens, HMEC-1, 48 h; method in brief: as §1
[3] = molecular target: Programmed cell death 1 ligand 1 (Homo sapiens) (UniProt Q9NZQ7); experiment: Binding affinity to PDL1 (unknown origin) assessed as change in melting temperature at 100 uM by fluorescence based real time RT-PCR analysis
A549 [4] = experiment: Effect on VEGFR2 in human A549 cells assessed as total VEGFR2 level at 100 uM incubated for 24 hrs by flow cytometric analysis relative to control; type: functional
HEK293 = experiment: Antiproliferative activity against HEK293 cells incubated for 2 days by MTT assay; type: cell-based; conditions: Homo sapiens, HEK293, 48 h; method in brief: as §1
A549 [5] = experiment: Effect on VEGFR2 in human A549 cells assessed as membrane VEGFR2 level at 100 uM incubated for 24 hrs by flow cytometric analysis relative to control; type: functional
Method in brief: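 A549 cells exposed 24 h to compound at 100 µM. Membrane VEGFR-2 stained on fixed cells with Alexa Fluor 647 anti-VEGFR-2; Triton X-100 permeabilization before fixation used for total VEGFR-2. Flow cytometry, % of DMSO control; mean ± SD of three experiments.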

A549 [6] = experiment: Immunomodulatory activity in human A549 cells assessed as reduction in PD-L1 expression level at 100 uM incubated for 24 hrs by ELISA relative to control; type: functional; parameters: scale not given: the % may be the effect or the level left
Method in brief: (§2)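 A549 cells (3·10⁵/well) treated 24 h with compound; final concentration 100 µM for some compounds and 15 µM for others per table footnote. Lysates protein-normalized by Bradford, and PD-L1 and c-Myc quantified by commercial ELISA kits as % of DMSO-treated cells. Mean ± SD of three experiments.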

[7] = molecular target: Vascular endothelial growth factor receptor 2 (Homo sapiens) (UniProt P35968)
HMEC-1 [8] = experiment: Effect on VEGFR2 in HMEC1 cells assessed as membrane VEGFR2 level at 100 uM incubated for 24 hrs by flow cytometric analysis relative to control; type: functional, Homo sapiens
Method in brief: (§3)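 HMEC-1 cells exposed 24 h to compound at 100 µM. Membrane VEGFR-2 measured on fixed cells stained with Alexa Fluor 647 anti-CD309; total VEGFR-2 measured after Triton X-100 permeabilization before fixation. Read by flow cytometry as % of DMSO control.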

A549 [9] = experiment: Antiproliferative activity against human A549 cells incubated for 2 days by MTT assay; type: functional, cell-based; conditions: A549, 48 h; method in brief: as §1
MCF7 = experiment: Antiproliferative activity against human MCF7 cells incubated for 2 days by MTT assay; type: functional, cell-based; conditions: MCF7, 48 h; method in brief: as §1
HMEC-1 [10] = experiment: Effect on VEGFR2 in HMEC1 cells assessed as total VEGFR2 level at 100 uM incubated for 24 hrs by flow cytometric analysis relative to control; type: functional, Homo sapiens; method in brief: as §3
A549 [11] = experiment: Induction of apoptosis in human A549 cells assessed as apoptotic cells at 100 uM incubated for 24 hrs by FITC-Annexin V staining based flow cytometric analysis (reference value: 20%); type: functional
A549 [12] = experiment: Immunomodulatory activity in human A549 cells assessed as reduction in c-Myc expression level at 100 uM incubated for 24 hrs by ELISA relative to control; type: functional; parameters: scale not given: the % may be the effect or the level left; method in brief: as §2
HMEC-1 [13] = experiment: Antiangiogenic activity against HMEC1 cells assessed as inhibition of tube formation incubated for 20 hrs by matrigel based tube formation assay; type: functional, Homo sapiens
Method in brief: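 HMEC-1 cells in EGM-2MV medium seeded at 2 x 10⁴ cells/well on Matrigel (10 mg/mL, gelled 30 min at 37°C) and attached for 30 min. Compounds were added at different concentrations and tube formation was assessed after 20 h at 37°C. The minimum concentration at which inhibition began was reported. Data representative of three experiments.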

A549 [14] = experiment: Antiproliferative activity against human A549 cells at 200 uM incubated for 24 hrs in presence of Jurkat T cells by trypan blue staining based Neubauer chamber method relative to control; type: functional
Method in brief: (§4)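 Co-culture of 5 × 10⁴ tumor cells/well with 2 × 10⁵ PD-1-expressing Jurkat T cells in 1.5 mL, treated 24 h with compound at 200 µM. Supernatant discarded; tumor cells trypsinized, stained with trypan blue and living cells counted in a Neubauer chamber. Proliferation inhibition (%) attributable to Jurkat presence reported; representative of three experiments.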

A549 [15] = experiment: Effect on VEGFR2 in human A549 cells assessed as membrane VEGFR2 level at 10 uM incubated for 24 hrs by flow cytometric analysis relative to control; type: functional
Method in brief: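 A549 cells incubated 24 h with compound at 10 µM. Membrane VEGFR-2 (fixed cells) and total VEGFR-2 (permeabilized or lysate) stained with Alexa Fluor 647 anti-CD309 and quantified by flow cytometry relative to DMSO control; mean ± SD of three experiments.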

A549 [16] = experiment: Effect on VEGFR2 in human A549 cells assessed as total VEGFR2 level at 10 uM incubated for 24 hrs by flow cytometric analysis relative to control; type: functional
HT-29 [17] = experiment: Antiproliferative activity against human HT-29 cells at 200 uM incubated for 24 hrs in presence of Jurkat T cells by trypan blue staining based Neubauer chamber method relative to control; type: functional; method in brief: as §4
HMEC-1 [18] = experiment: Effect on VEGFR2 in HMEC1 cells assessed as total VEGFR2 level at 10 uM incubated for 24 hrs by flow cytometric analysis relative to control; type: functional, Homo sapiens
Method in brief: (§5)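 HMEC-1 cells exposed 24 h to compound. Membrane VEGFR-2 measured on fixed cells stained with Alexa Fluor 647 anti-CD309; total VEGFR-2 measured on lysates or permeabilized cells. Read by flow cytometry as % of DMSO control; mean ± SD of three experiments.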

HMEC-1 [19] = experiment: Effect on VEGFR2 in HMEC1 cells assessed as membrane VEGFR2 level at 10 uM incubated for 24 hrs by flow cytometric analysis relative to control; type: functional, Homo sapiens; method in brief: as §5

Chain of Vascular endothelial growth factor receptor 2 (Homo sapiens) (P35968 whole entry): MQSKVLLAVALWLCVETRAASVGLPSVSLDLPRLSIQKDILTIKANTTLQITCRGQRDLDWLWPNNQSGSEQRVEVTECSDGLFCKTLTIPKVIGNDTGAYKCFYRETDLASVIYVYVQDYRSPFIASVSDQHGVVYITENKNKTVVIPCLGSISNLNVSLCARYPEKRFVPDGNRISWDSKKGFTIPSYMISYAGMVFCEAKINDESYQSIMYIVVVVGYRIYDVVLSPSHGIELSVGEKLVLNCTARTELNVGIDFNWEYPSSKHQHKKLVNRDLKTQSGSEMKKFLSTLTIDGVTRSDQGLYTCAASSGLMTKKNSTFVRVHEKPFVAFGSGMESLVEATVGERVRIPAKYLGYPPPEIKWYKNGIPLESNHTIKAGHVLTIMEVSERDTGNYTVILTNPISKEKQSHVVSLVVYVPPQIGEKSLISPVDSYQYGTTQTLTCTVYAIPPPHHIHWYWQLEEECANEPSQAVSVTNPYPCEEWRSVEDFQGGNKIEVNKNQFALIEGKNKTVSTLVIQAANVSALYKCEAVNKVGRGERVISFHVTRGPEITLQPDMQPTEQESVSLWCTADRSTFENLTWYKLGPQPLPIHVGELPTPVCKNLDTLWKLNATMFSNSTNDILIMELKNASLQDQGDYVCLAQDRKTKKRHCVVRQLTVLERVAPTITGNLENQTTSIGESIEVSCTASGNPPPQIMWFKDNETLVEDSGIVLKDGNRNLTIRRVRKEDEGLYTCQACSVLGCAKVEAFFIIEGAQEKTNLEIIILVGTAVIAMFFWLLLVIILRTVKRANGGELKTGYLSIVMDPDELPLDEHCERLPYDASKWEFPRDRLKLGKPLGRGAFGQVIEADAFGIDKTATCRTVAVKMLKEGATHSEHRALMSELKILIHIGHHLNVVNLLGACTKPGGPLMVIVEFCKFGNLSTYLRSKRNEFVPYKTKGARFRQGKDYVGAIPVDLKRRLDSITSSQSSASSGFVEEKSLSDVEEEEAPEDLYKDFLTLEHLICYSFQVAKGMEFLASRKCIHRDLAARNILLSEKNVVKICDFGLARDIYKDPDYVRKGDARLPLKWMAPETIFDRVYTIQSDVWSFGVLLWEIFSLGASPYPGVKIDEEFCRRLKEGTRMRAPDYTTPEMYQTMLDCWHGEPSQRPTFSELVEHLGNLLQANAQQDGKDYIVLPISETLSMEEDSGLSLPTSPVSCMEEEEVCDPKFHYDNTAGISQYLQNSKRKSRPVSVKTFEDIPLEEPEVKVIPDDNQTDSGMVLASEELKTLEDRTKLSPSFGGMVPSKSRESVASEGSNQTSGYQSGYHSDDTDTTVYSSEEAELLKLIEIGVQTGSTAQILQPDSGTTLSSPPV
Chain of Programmed cell death 1 ligand 1 (Homo sapiens) (Q9NZQ7 whole entry): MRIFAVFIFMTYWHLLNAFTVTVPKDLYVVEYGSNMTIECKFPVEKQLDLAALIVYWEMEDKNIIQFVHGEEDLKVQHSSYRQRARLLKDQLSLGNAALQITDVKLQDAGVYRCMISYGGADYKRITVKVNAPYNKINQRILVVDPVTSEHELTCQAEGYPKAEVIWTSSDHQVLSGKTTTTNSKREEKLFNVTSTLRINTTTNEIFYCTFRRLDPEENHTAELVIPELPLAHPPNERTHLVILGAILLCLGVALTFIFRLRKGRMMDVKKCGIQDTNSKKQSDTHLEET

Compound	IC50 (HeLa) [µM]	IC50 (HT-29 [1]) [µM]	IC50 (HMEC-1 [2]) [µM]	ΔTm [3] [°C]	IC50 (HEK293) [µM]	Activity (A549 [6]) [%]	ΔTm [7] [°C]	Activity (HMEC-1 [8]) [%]	IC50 (A549 [9]) [µM]	IC50 (MCF7) [µM]	Activity (HMEC-1 [10]) [%]	Activity (A549 [11]) [%]	Activity (A549 [12]) [%]	MAC (HMEC-1 [13]) [µM]	Activity (A549 [15]) [%]	Activity (A549 [16]) [%]	other results
COc1ccc(Cc2cn(CCNC(=O)Nc3cccc(Br)c3)nn2)cc1	> 200	> 200	> 200	0.79	> 200	80	7.34	79	> 200	> 200	78						Activity (A549 [4]): 80%; Activity (A549 [5]): 98%
COc1ccc(CCc2cccc(NC(=O)Nc3ccc(Cl)cc3)c2)cc1	21	1.5	> 200	2.27	1.8	38	10.2		> 200	15.3		65	44	100	97	96	Activity (A549 [14]): 16%
COc1ccc(Cc2cn(CCNC(=O)Nc3cccc(Cl)c3)nn2)cc1	> 200	> 200	> 200	1.89	> 200	70	7.34	74	> 200	> 200	81		60	50			Activity (A549 [4]): 86%; Activity (A549 [5]): 95%; Activity (A549 [14]): 49%; Activity (HT-29 [17]): 76%
COc1ccc(/C=C\c2cccc(NC(=O)Nc3ccc(Cl)cc3)c2)cc1	8	33	33		20	75			29	17		69		1	118	100	
COc1ccc(Cc2cn(CCNC(=O)Nc3ccc(C)cc3)nn2)cc1	> 200	> 200	> 200	3.09	> 200	66	3.68	97	> 200	> 200	90		70				Activity (A549 [14]): 6%; Activity (HT-29 [17]): 22%
COc1ccc(CCc2cccc(NC(=O)Nc3cccc(Cl)c3)c2)cc1	16.5	14	50	5.2	5.3	51	4.1		> 200	8.2		95	51	10	97	98	
COc1ccc(Cc2cn(CCNC(=O)Nc3ccc(Cl)cc3)nn2)cc1	> 200	> 200	> 200	1.93	> 200	69	5.09	90	> 200	> 200	102		73	400			Activity (A549 [14]): 16%; Activity (HT-29 [17]): 84%
COc1ccc(/C=C\c2cccc(NC(=O)Nc3ccccc3Cl)c2)cc1	22	12	33		6.5	83			21	19		61		10	114	177	
COc1ccc(Cc2cn(CCNC(=O)Nc3ccccc3C)nn2)cc1	> 200	> 200	> 200	2.18	> 200	82	9.98	79	> 200	> 200	100			200			
COc1ccc(Cc2cn(CCNC(=O)Nc3ccc(Br)cc3)nn2)cc1	> 200	> 200	> 200	8.74	> 200	>100	2.61	40	> 200	> 200	55						Activity (A549 [4]): 61%; Activity (A549 [5]): 70%
COc1ccc(/C=C/c2cccc(NC(=O)Nc3ccccc3Cl)c2)cc1	> 100	47	> 100	5.09	57	74	10.2		61	> 100		42		10	109	42	Activity (HMEC-1 [18]): 121%; Activity (HMEC-1 [19]): 76%
COc1ccc(/C=C\c2cccc(NC(=O)Nc3cccc(Cl)c3)c2)cc1	10.5	20	32.9		5	92			38	37.2		17		10	102	186	
COc1ccc(CCc2cccc(NC(=O)Nc3ccccc3Cl)c2)cc1	69	20	48	2.25	90	61	16.2		24	> 100		76	63	1	100	100	
COc1ccc(Cc2cn(CCNC(=O)Nc3cccc(C)c3)nn2)cc1	> 200	> 200	> 200	2.55	> 200	90	5.21	76	> 200	> 200	91						
COc1ccc(Cc2cn(CCNC(=O)Nc3ccccc3)nn2)cc1	> 200	> 200	> 200	2.1	> 200	83	10.5	97	> 200	> 200	105						
CCN(CC)CCNC(=O)c1c(C)[nH]c(/C=C2\C(=O)Nc3ccc(F)cc32)c1C [SUNITINIB]	7.8	3.8	7		5				11	0.08		56		3			
